Test results taken from ChEMBL document CHEMBL1136726, “Synthesis and characterization of iodine-123 labeled 2beta-carbomethoxy-3beta-(4'-((Z)-2-iodoethenyl)phenyl)nortropane. A ligand for in vivo imaging of serotonin transporters by single-photon-emission tomography” (J Med Chem, 2003).

Key:
Rattus norvegicus [1] = test: Ratio of distribution of radioactivity in rat brain region pons and cerebellum 60 min after intravenous administration of iodine labeled compound in presence of reboxetine blocker in study 2; assay type: ADME, organism-based; settings: in vivo, 1 h
Rattus norvegicus [2] = test: Distribution of radioactivity in rat lung 120 min after intravenous administration of iodine labeled compound; assay type: ADME, organism-based; settings: in vivo, 2 h
How it was run: (§1)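 Tail-vein injection of [123I]ZIENT (10 μCi in 0.2 mL 10% EtOH/0.9% NaCl, then 0.4 mL saline flush) into ketamine-anaesthetised male Sprague–Dawley rats (225–300 g). Animals were killed by cardiac excision at set times. Organs were excised, rinsed, blotted, weighed and gamma-counted. % dose/g was calculated against diluted aliquots of injectate. Mean ± SE, n=4–5.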

Rattus norvegicus [3] = test: Ratio of distribution of radioactivity in rat brain prefrontal cortex and cerebellum 120 min after intravenous administration of iodine labeled compound; assay type: ADME, organism-based; settings: in vivo, 2 h
How it was run: (§2)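 Male Sprague–Dawley rats (225–300 g) under ketamine anaesthesia were given [123I]ZIENT (10 μCi) in 0.2 mL 10% EtOH/0.9% NaCl into the tail vein, with a saline flush. Hypothalamus, prefrontal cortex, striatum, pons and cerebellum were dissected and gamma-counted. % injected dose/g came from decay-corrected counts against the diluted injected dose, and region/cerebellum ratios were taken from these. Mean ± SE, n=4–5.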

Rattus norvegicus [4] = test: Distribution of radioactivity in rat brain 30 min after intravenous administration of iodine labeled compound; assay type: ADME, organism-based; settings: in vivo, 0.5 h
Rattus norvegicus [5] = test: Distribution of radioactivity in rat spleen 120 min after intravenous administration of iodine labeled compound; assay type: ADME, organism-based; settings: in vivo, 2 h; how it was run: as §1
Rattus norvegicus [6] = test: Ratio of distribution of radioactivity in rat brain region pons and cerebellum 60 min after intravenous administration of iodine labeled compound in presence of fluvoxamine blocker in study 1; assay type: ADME, organism-based; settings: in vivo, 1 h
Rattus norvegicus [7] = test: Distribution of radioactivity in rat brain striatum 5 min after intravenous administration of iodine labeled compound; assay type: ADME, organism-based; settings: in vivo; how it was run: as §2
Rattus norvegicus [8] = test: Distribution of radioactivity in rat brain region frontal cortex 60 min after intravenous administration of iodine labeled compound in absence of blocker in study 2; assay type: ADME, organism-based; settings: in vivo, 1 h
How it was run: (§3)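 Male Sprague–Dawley rats (250–300 g), ketamine-anesthetized. Blocker (2 mg/kg) or none was given iv 15 min before tail-vein radioligand (10 µCi in 0.2 mL 10% EtOH/saline). Rats were killed at 60 min with im pentobarbital. Brain regions were dissected, weighed and gamma-counted. % dose/g was taken from decay-corrected, background-subtracted counts versus the injected dose.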

[9] = target: Sodium-dependent serotonin transporter (Homo sapiens, UniProt P31645); test: In vitro competitive binding versus [3H]citalopram in murine kidney cells transfected with cDNA for human serotonin transporter (SERT); assay type: cell-based
Rattus norvegicus [10] = test: Distribution of radioactivity in rat brain region prefrontal cortex 60 min after intravenous administration of iodine labeled compound in presence of RTI-113 blocker in study 1; assay type: ADME, organism-based; settings: in vivo, 1 h; how it was run: as §3
Rattus norvegicus [11] = test: Distribution of radioactivity in rat brain region cerebellum 60 min after intravenous administration of iodine labeled compound in presence of RTI-113 blocker in study 2; assay type: ADME, organism-based; settings: in vivo, 1 h; how it was run: as §3
Rattus norvegicus [12] = test: Distribution of radioactivity in rat lung 5 min after intravenous administration of iodine labeled compound; assay type: ADME, organism-based; settings: in vivo; how it was run: as §1
Rattus norvegicus [13] = test: Distribution of radioactivity in rat muscle tissue 120 min after intravenous administration of iodine labeled compound; assay type: ADME, organism-based; settings: in vivo, 2 h; how it was run: as §1
Rattus norvegicus [14] = test: Ratio of distribution of radioactivity in rat brain region pons and cerebellum 60 min after intravenous administration of iodine labeled compound in absence of blocker in study 1; assay type: ADME, organism-based; settings: in vivo, 1 h
Rattus norvegicus [15] = test: Ratio of distribution of radioactivity in rat brain striatum and cerebellum 5 min after intravenous administration of iodine labeled compound; assay type: ADME, organism-based; settings: in vivo
How it was run: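 Male Sprague–Dawley rats (225–300 g), ketamine anesthesia, injected via tail vein with [123I]ZIENT (10 μCi in 0.2 mL 10% EtOH/0.9% NaCl, 0.4 mL saline flush). Killed at 5, 30, 60 or 120 min. Striatum and cerebellum dissected, weighed, γ-counted. Decay-corrected %injected dose/g taken against diluted injectate. Ratio is striatum over cerebellum. Four or five rats per time point, mean ± standard error.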

Rattus norvegicus [16] = test: Distribution of radioactivity in rat heart 30 min after intravenous administration of iodine labeled compound; assay type: ADME, organism-based; settings: in vivo, 0.5 h; how it was run: as §1
Rattus norvegicus [17] = test: Distribution of radioactivity in rat heart 5 min after intravenous administration of iodine labeled compound; assay type: ADME, organism-based; settings: in vivo; how it was run: as §1
Rattus norvegicus [18] = test: Distribution of radioactivity in rat blood 60 min after intravenous administration of iodine labeled compound; assay type: ADME, organism-based; settings: in vivo, 1 h
How it was run: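 Male Sprague–Dawley rats (225–300 g) under ketamine received 10 µCi radioligand in 0.2 mL 10% EtOH/0.9% NaCl via tail vein, then a saline flush. Killed by cardiac excision at set times. Organs were excised, weighed and gamma-counted. % dose/g was taken against diluted injectate. Mean ± SE and range, n=4 (5 min) or 5 (30–120 min).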

Rattus norvegicus [19] = test: Distribution of radioactivity in rat brain pons 30 min after intravenous administration of iodine labeled compound; assay type: ADME, organism-based; settings: in vivo, 0.5 h
How it was run: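 Male Sprague–Dawley rats (225–300 g) under ketamine received 10 µCi radioligand iv (tail vein) in 10% EtOH/saline. Hypothalamus, prefrontal cortex, striatum, pons and cerebellum were dissected, weighed and gamma-counted. % injected dose/g was taken from decay-corrected counts versus diluted dose. Mean ± SE and range, n=5 (5, 30 min) or 4 (60, 120 min).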

Rattus norvegicus [20] = test: Ratio of distribution of radioactivity in rat brain prefrontal cortex and cerebellum 60 min after intravenous administration of iodine labeled compound; assay type: ADME, organism-based; settings: in vivo, 1 h; how it was run: as §2
Rattus norvegicus [21] = test: Distribution of radioactivity in rat brain region striatum 60 min after intravenous administration of iodine labeled compound in absence of blocker in study 2; assay type: ADME, organism-based; settings: in vivo, 1 h
How it was run: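 Male Sprague–Dawley rats (250–300 g), ketamine-anaesthetised, received [123I]ZIENT (10 μCi) in 0.2 mL 10% ethanol/0.9% NaCl via the tail vein. […] Rats were killed at 60 min with pentobarbital, brain regions dissected and gamma-counted. Values are % dose/g from decay-corrected, background-subtracted counts against the diluted injected dose.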

Rattus norvegicus [22] = test: Ratio of distribution of radioactivity in rat brain region hypothalamus and cerebellum 60 min after intravenous administration of iodine labeled compound in absence of blocker in study 1; assay type: ADME, organism-based; settings: in vivo, 1 h

Chain of Sodium-dependent serotonin transporter (P31645 whole entry): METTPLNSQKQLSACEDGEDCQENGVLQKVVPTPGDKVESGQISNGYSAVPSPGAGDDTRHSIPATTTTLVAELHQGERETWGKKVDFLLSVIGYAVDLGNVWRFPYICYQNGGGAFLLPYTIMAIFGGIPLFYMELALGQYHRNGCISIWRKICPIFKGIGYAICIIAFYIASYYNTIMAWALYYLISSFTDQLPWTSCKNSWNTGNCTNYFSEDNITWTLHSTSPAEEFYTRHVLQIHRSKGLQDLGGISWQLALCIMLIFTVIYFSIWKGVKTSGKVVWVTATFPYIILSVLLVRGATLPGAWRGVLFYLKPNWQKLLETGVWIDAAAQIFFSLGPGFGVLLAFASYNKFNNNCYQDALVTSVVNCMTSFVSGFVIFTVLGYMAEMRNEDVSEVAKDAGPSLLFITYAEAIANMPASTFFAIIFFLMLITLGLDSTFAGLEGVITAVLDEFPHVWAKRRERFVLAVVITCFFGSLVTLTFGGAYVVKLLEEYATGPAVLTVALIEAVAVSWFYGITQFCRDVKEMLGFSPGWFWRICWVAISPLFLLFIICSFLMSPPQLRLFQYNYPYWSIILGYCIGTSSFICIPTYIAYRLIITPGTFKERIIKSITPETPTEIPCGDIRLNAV

With `COC(=O)[C@@H]1C2CCC(C[C@@H]1c1ccc(/C=C\I)cc1)N2` (some centres not stated) the “Distribution (dose/g)” value (Rattus norvegicus [1]) was 2.35%, the “Distribution (dose/g)” value (Rattus norvegicus [2]) was 0.76% and the “Distribution (dose/g)” value (Rattus norvegicus [3]) was 4.08%. For the same compound, the “Distribution (dose/g)” value (Rattus norvegicus [4]) was 0.74%, the “Distribution (dose/g)” value (Rattus norvegicus [5]) was 0.43% and the “Distribution (dose/g)” value (Rattus norvegicus [6]) was 1.47%. For the same compound, the “Distribution (dose/g)” value (Rattus norvegicus [7]) was 0.64%, the “Distribution (dose/g)” value (Rattus norvegicus [8]) was 0.59% and the Ki [9] was 0.05 nM. For the same compound, the “Distribution (dose/g)” value (Rattus norvegicus [10]) was 0.78%, the “Distribution (dose/g)” value (Rattus norvegicus [11]) was 0.25% and the “Distribution (dose/g)” value (Rattus norvegicus [12]) was 4.96%. For the same compound, the “Distribution (dose/g)” value (Rattus norvegicus [13]) was 0.17%, the “Distribution (dose/g)” value (Rattus norvegicus [14]) was 2.58% and the “Distribution (dose/g)” value (Rattus norvegicus [15]) was 1.21%. The “Distribution (dose/g)” value (Rattus norvegicus [16]) was 0.36%, the “Distribution (dose/g)” value (Rattus norvegicus [17]) was 0.81% and the “Distribution (dose/g)” value (Rattus norvegicus [18]) was 0.37%. The “Distribution (dose/g)” value (Rattus norvegicus [19]) was 0.6%, the “Distribution (dose/g)” value (Rattus norvegicus [20]) was 3.28% and the “Distribution (dose/g)” value (Rattus norvegicus [21]) was 0.63%. The “Distribution (dose/g)” value (Rattus norvegicus [22]) was 3.83%.
